High-throughput results (PubChem BioAssay)
STAT3 activator: IL-6 driven STAT3 reporter potentiators, primary screen, U3A cells, luciferase, luminescence, MLSCN library; activation (% of control), % at 5.6 µM; AID 871, 2007; IL-6 STAT3-luciferase reporter; 100% = signal with IL-6 EC80 alone; 190,000 compounds, 0.91% hits;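 active means activation above the screen-wide mean of compound activation plus 3 SD, cut at about 130% in these data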;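 further: 0% = background luminescence of wells with medium and substrate only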
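Test system: Human STAT1-deficient U3A cells with stable STAT3-luciferase reporter | Also added: Interleukin-6, 33 ng/mL | Timing: Compound pre-incubation 1 h before IL-6, then 6 h stimulation at 37 °C | Technique: Luciferase reporter luminescence | Read-out: Percent of IL-6-only median luminescence | Benchmarks: IL-6-only wells as 100% reference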
APP 5'UTR act: activators of APP 5'UTR luciferase reporter, primary screen, SH-SY5Y cells. SH-SY5Y APP 5'UTR luciferase reporter, luminescence; zero percent = DMSO vehicle wells. activation, % at 2 µM. 190,000 compounds, 1% hits;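 active means activation above a set limit, based on mean plus 3 SD of controls, cut at about 140% in these data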
STAT1 blocker: STAT1 signaling inhibitors, primary screen, cell-based, HTS, luciferase reporter | 200,000 compounds, 0.35% hits | NIH 3T3 STAT1-luciferase reporter, IFN-gamma, luminescence | inhibition, % at 5.5 µM;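 active means inhibition above a set limit, the mean inhibition across all tested compounds plus 3 SD, cut at about 34% in these data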;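 further: 0% = IFN-gamma with DMSO and 100% = IFN-gamma with 300 µM nifuroxazide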
STAT1 act: STAT1 signaling activators, primary screen, cell-based, HTS, luciferase reporter; 200,000 compounds, 2.6% hits; NIH 3T3 STAT1-luciferase reporter, IFN-gamma, luminescence; 100% = IFN-gamma alone, no compound; activation (% of control), % at 5.5 µM;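 active means activation above the screen-wide mean activation plus 3 SD, cut at about 130% in these data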;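 further: raw ratio to IFN-gamma control signal so 100% means no change and 0% no light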
STAT3 blocker: IL-6 driven STAT3 reporter inhibitors, primary screen, U3A cells, luciferase, luminescence, MLSCN library | IL-6 STAT3-luciferase reporter; host cell line lacks STAT1 | inhibition, % at 5.5 µM | 190,000 compounds, 0.89% hits | AID 862, 2007;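 active means inhibition above the mean inhibition across all screened compounds plus 3 SD, cut at about 44% in these data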;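 further: 0% = DMSO only wells and 100% = 100 µM nifuroxazide control wells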
NF-kB expr up: activators of NF-kB expression in neurons, primary screen, cell-based, HTS; fold change at 12.5 µM; 190,000 compounds, 1.6% hits; human neuronal cells, NF-kB reporter expression; hits give high values; in the data active means fold change above about 3.3
STAT1 act conf: STAT1 signaling activators, confirmation, cell-based, HTS, luciferase reporter. shares compounds with STAT1 act. AID 1262, 2008. activation (% of control), % at 5.7 µM. NIH 3T3 STAT1-luciferase reporter, IFN-gamma potentiation, luminescence; 100% = IFN-gamma EC80 alone, no compound. 1,200 compounds, 97% hits;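 active means activation above a set limit carried over from the earlier primary STAT1 screen, cut at about 140% in these data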;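 further: simple ratio to median IFN-gamma plus DMSO wells so 0% means no light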
NFkB act STAT1ct: NF-kB reporter activators, TNF-alpha stimulated, counter-screen for STAT1 activator project, cell-based, HEK293T, luciferase luminescence. shares compounds with STAT1 act. 100% = TNF-alpha with vehicle only. 1,200 compounds, 43% hits. activation (% of control), % at 5.7 µM;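 active means activation above the mean of solvent-only control wells plus 3 SD, set per campaign, cut at about 130% in these data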;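 further: TNF-alpha given at a submaximal dose yielding about 80% of full reporter signal; values are well signal over median control so 100% means no change and 0% no light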
STAT3 act STAT1c: STAT3 reporter activation by STAT1 hits, confirmation, counter-screen for STAT1 activator project, U3A cells, luciferase, luminescence; activation (% of control), % at 5.7 µM; shares compounds with STAT1 act; 1,200 compounds, 46% hits; IL-6; cells lack STAT1; 100 = IL-6 alone, no compound effect;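 active means activation above the solvent-only control well mean plus 3 SD, set per plate batch, cut at about 110% in these data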;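 further: 0% = no luminescence and 100% = median IL-6 plus DMSO wells; higher means more STAT3 reporter activation so hits are non-selective activators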
* hit, by the source's call; · = not tested or not shown. Shown are actives, neighbours in structure and some others; about 5.1% of the full set was active somewhere.

SMILES | STAT3 activator | APP 5'UTR act | STAT1 blocker | STAT1 act | STAT3 blocker | NF-kB expr up | STAT1 act conf | NFkB act STAT1ct | STAT3 act STAT1c
Cc1ccc(C(=O)C(C)OC(=O)c2ccccc2[N+](=O)[O-])cc1 (stereo unspecified) | 109 | 173* | -91 | 181* | -14 | 9.6* | 213* | 133 | 127*
Nc1c2c(=O)oc(-c3ccccc3)cc2nn1-c1ccccc1 | 105 | 150* | -87 | 177* | 4 | 3.3* | 203* | 132 | 109
CC(C)C(=O)N1CCN(c2ccc(NC(=O)c3ccc(Br)o3)cc2)CC1 | 102 | 17 | 2 | 97 | 0 | 1 | · | · | ·
O=C1CCc2ccc(NS(=O)(=O)c3ccc(F)cc3)cc2N1 | 97 | 7 | 5 | 93 | 6 | 1.2 | · | · | ·
N#C/C(=C/c1ccco1)c1nc2ccccc2s1 | 95 | 186* | -72 | 165* | 6 | 8.1* | 226* | 131 | 140*
Cc1cccc2nc(COc3ccc(-c4ccccc4)cc3)cn12 | 88 | 39 | -70 | 163* | 20 | 2.3 | 168* | 110 | 115*
O=c1c2ccccc2nnn1CSc1ccccc1F | 86 | 152* | -60 | 160* | 15 | 4.7* | 198* | 115 | 103
c1ccc(N2CCN(c3nc4cc5c(cc4s3)OCCO5)CC2)cc1 | 81 | 49 | -64 | 158* | 24 | 2.1 | 190* | 125 | 85
Cc1sc(NC(=O)/C=C/c2ccc(C(C)C)cc2)c(C#N)c1C | 98 | 2 | -2 | 102 | 4 | 1.2 | · | · | ·
CC1CCc2nc(/C(C#N)=C/c3cccnc3)sc2C1 (stereo unspecified) | 103 | 168* | -135 | 220* | -2 | 2.1 | 286* | 146* | 113*
CCc1ccc(/C=N/NC(=O)c2c[nH]c3ccccc23)s1 | 106 | 122 | -60 | 154* | -7 | 2.1 | 189* | 126 | 115*
N/C(=N\OC(=O)c1cccc2ccccc12)c1cccc([N+](=O)[O-])c1 | 89 | 18 | -7 | 106 | 24 | 1.4 | · | · | ·
Cc1ccsc1C(=O)NNC(=O)C1C2C=CC(C2)C1C(=O)O (stereo unspecified) | 103 | 154* | -96 | 184* | -1 | 1.4 | 131* | 125 | 106
Cc1ccc(-c2noc(-c3cccs3)n2)cc1 | 82 | 135* | -56 | 154* | 27 | 7.9* | 220* | 112 | 111*
c1ccc(CSc2ccc(-c3cccs3)nn2)cc1 | 92 | 124 | -72 | 165* | 11 | 4.8* | 184* | 134* | 99
CNC(=S)Nc1cccc(Cl)c1C | 105 | -24 | 4 | 95 | 2 | 1 | · | · | ·
CCOC(=O)c1sc2nc(-c3cccnc3)ccc2c1N | 93 | 156* | -85 | 176* | 11 | 8.2* | 251* | 141* | 115*
CCC(=O)Nc1ccc2c(c1)ncn2-c1ccc(C)cc1 | 96 | 103 | -71 | 162* | 10 | 2.6 | 183* | 136* | 135*
COCC(=O)Nc1c(C(=O)Nc2ccc3c(c2)OCCO3)oc2ccccc12 | 102 | 195* | -88 | 176* | 3 | 2.4 | 176* | 140* | 104
CCN(CC)C(=O)Nc1cnc2ccccc2c1 | 106 | 37 | -10 | 109 | -5 | 1.9 | · | · | ·
O=C(c1ccccc1)c1cccs1 | 97 | 5 | 2 | 97 | 8 | · | · | · | ·
COc1ccc(NC(=O)CSc2nnc(Cn3cnc4ccccc43)o2)cc1 | 102 | 13 | -7 | 107 | 7 | 1 | · | · | ·
O=C(N/N=C/c1ccc(Br)cc1)c1ccc(Br)o1 | 104 | 65 | -67 | 159* | -2 | 3.5* | 190* | 137* | 113*
Cc1ccc2oc(-c3ccc(NC(=O)CC(C)C)cc3)nc2c1 | 105 | 119 | -59 | 154* | 1 | 2.4 | 212* | 130 | 108
CCOC(=O)c1c(-c2ccccc2)csc1NC(=O)C(C)NCCCN1CCOCC1 (stereo unspecified) | 103 | 6 | 3 | 97 | 2 | 1 | · | · | ·
SMILES | STAT3 activator | APP 5'UTR act | STAT1 blocker | STAT1 act | STAT3 blocker | NF-kB expr up | STAT1 act conf | NFkB act STAT1ct | STAT3 act STAT1c
CCn1c(-c2sc(-c3ccccc3)nc2C)n[nH]c1=S | 96 | -6 | -4 | 101 | 9 | 1.2 | · | · | ·
Cc1cccnc1NC(=O)c1cc2ccccc2oc1=O | 97 | 176* | -59 | 156* | 4 | 4.2* | 191* | 117 | 117*
COc1ccc(-c2cn[nH]c2N)cc1 | 102 | 3 | 3 | 96 | -2 | 1.1 | · | · | ·
CCN(CC)c1ccc2cc(-c3nnc(-c4ccccc4)o3)c(=O)oc2c1 | 112 | 19 | -60 | 155* | -13 | 1.3 | 185* | 137* | 126*
O=C(/C=C/c1ccc([N+](=O)[O-])cc1)NCCN1C(=O)S/C(=C\c2ccc(F)cc2)C1=O | 102 | 23 | 6 | 95 | 3 | · | · | · | ·
COCCN(CCOC)C(=O)c1ccc(SCc2ccc(C)cc2)c([N+](=O)[O-])c1 | 103 | 6 | 5 | 95 | 4 | 1.1 | · | · | ·
O=c1c2c(nc3cc(-c4ccc(F)cc4)[nH]n13)CCC2 | 105 | 99 | -60 | 152* | -6 | 1 | 176* | 118 | 102
COc1cccc(C(=O)NN/C(C)=C/C(=O)C(F)(F)C(F)(F)C(F)(F)F)c1 | 108 | 14 | -11 | 110 | -11 | 0.75 | · | · | ·
COc1ccc(CNC(=O)Cn2cc(C(F)(F)F)ccc2=O)cc1 | 106 | -1 | -14 | 113 | -5 | 0.92 | · | · | ·
O=C(NCc1ccccc1)c1cnc2n(c1=O)CCS2 | 106 | 7 | -2 | 102 | -3 | 1 | · | · | ·
O=C(/C=C/Nc1ccc(Nc2ccccc2)cc1)c1cccs1 | 103 | 98 | -70 | 162* | 8 | 2.2 | 166* | 140* | 108
Cc1ccc(NC(=O)/C(Cl)=C/c2ccccc2)cc1C | 79 | 139* | -86 | 177* | 23 | 9.1* | 230* | 122 | 102
Cn1cccc1/C=C1\SC(=O)N(c2ccccc2)C1=O | 86 | 117 | -66 | 159* | 19 | 2.8 | 190* | 129 | 102
NC(=O)[C@@H]1CCCN1Cc1nc(Cc2ccccc2Cl)no1 | 99 | -5 | -5 | 103 | 5 | 1.1 | · | · | ·
